Results taken from ChEMBL document CHEMBL5032512, “A Photohormone for Light-Dependent Control of PPARα in Live Cells” (J Med Chem, 2021).
Active and inactive are the calls of the source. The calls are words filed in the database; no cut-off is given here.

Key:
[1] = target: T1, Peroxisome proliferator-activated receptor delta (Homo sapiens) (UniProt Q03181); experiment: Agonist activity at Gal4-fused human PPARdelta LBD transfected in HEK293T cells assessed as maximal relative activation incubated for 14 to 16 hrs by dual-Glo luciferase assay relative to L165,041; assay type: cell-based; conditions: time 14-16 hrs
T1 sequence (whole entry): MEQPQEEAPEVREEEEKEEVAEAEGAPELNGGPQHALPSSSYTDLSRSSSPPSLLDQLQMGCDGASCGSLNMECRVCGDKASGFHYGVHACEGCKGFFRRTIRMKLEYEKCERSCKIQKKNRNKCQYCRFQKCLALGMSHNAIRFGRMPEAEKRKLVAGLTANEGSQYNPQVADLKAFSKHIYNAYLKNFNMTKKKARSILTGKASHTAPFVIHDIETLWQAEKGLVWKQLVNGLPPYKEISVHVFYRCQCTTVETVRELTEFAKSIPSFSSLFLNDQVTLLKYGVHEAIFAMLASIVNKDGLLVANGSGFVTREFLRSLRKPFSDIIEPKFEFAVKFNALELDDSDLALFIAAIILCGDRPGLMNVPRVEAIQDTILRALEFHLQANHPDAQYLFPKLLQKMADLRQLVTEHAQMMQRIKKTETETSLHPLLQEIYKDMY
Summary of the method: (§1)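 HEK293T cells transiently transfected with pFR-Luc, pRL-SV40 and Gal4 fusion of human PPAR hinge region plus LBD. Compound added 5 h later in Opti-MEM with 0.1% DMSO, then left overnight (14−16 h). Dual-Glo firefly/Renilla luciferase read, giving RLU. Fold activation is taken against the DMSO control. Max relative activation is set against 1 μM GW7647 (α) or L165,041 (δ). EC50 from a four-parameter fit. Duplicates, ≥3 independent runs.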

[2] = target: T2, Peroxisome proliferator-activated receptor delta (Homo sapiens, UniProt Q03181); experiment: Agonist activity at Gal4-fused human PPARdelta LBD transfected in HEK293T cells assessed as transcriptional activation incubated for 14 to 16 hrs by dual-Glo luciferase assay; assay type: cell-based; summary of the method: as §1
T2 sequence (Q03181 whole entry): T1 sequence (whole entry)

[3] = target: T3, Peroxisome proliferator-activated receptor alpha (Homo sapiens) (UniProt Q07869); experiment: Agonist activity at Gal4-fused human PPARalpha LBD transfected in HEK293T cells assessed as maximal relative activation incubated for 14 to 16 hrs by dual-Glo luciferase assay relative to GW7647; assay type: cell-based; conditions: time 14-16 hrs; summary of the method: as §1
T3 sequence (whole entry): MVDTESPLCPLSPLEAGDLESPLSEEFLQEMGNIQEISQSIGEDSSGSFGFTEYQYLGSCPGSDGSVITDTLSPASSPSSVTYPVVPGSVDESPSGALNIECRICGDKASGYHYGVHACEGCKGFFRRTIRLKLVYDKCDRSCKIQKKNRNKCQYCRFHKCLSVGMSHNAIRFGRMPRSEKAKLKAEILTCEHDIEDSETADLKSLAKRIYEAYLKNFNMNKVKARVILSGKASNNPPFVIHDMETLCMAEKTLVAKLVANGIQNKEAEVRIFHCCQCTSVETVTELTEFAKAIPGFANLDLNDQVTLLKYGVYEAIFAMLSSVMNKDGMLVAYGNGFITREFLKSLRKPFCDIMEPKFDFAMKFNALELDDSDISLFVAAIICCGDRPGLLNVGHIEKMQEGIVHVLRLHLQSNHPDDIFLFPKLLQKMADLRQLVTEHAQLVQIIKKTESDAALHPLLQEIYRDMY

[4] = target: T4, Peroxisome proliferator-activated receptor alpha (Homo sapiens, UniProt Q07869); experiment: Agonist activity at Gal4-fused human PPARalpha LBD transfected in HEK293T cells assessed as transcriptional activation incubated for 14 to 16 hrs by dual-Glo luciferase assay; assay type: cell-based; summary of the method: as §1
T4 sequence (Q07869 whole entry): T3 sequence (whole entry)

[5] = Photostability of compound assessed as photochemical switch by measuring trans-isoform at 50 uM incubated for 8 hrs followed by irradiation with 460 nm UV light for 3 mins by HPLC analysis; assay type: physicochemical
[6] = target: T3, Peroxisome proliferator-activated receptor alpha (Homo sapiens); experiment: Agonist activity at human Gal4-PPARalpha transfected in HEK293T cells assessed as increase in mCherry fluorescence at 10 nM incubated for 8 hrs followed by irradiation with 365 nm UV light for 3 mins by fluorescence microscopic analysis; assay type: cell-based
Summary of the method: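 Live HEK293T cells carrying UAS-mCherry-NLS plus Gal4-PPARα-LBD were treated with compound in 0.1% DMSO. mCherry read (ex 585, em 610 nm) hourly from 8 to 24 h and at 36 h. At 8 h, isomers switched by 3 min illumination at 365 or 460 nm. cis state held by Cell DISCO. Fold intensity against DMSO. n = 3.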

[7] = target: T3, Peroxisome proliferator-activated receptor alpha (Homo sapiens); experiment: Agonist activity at human Gal4-PPARalpha transfected in HEK293T cells assessed as increase in mCherry fluorescence at 10 nM incubated for 40 hrs by fluorescence microscopic analysis; assay type: cell-based
Summary of the method: (§2)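 HEK293T cells transfected separately with UAS-mCherry-NLS plus Gal4-PPARα-LBD, or […]-GFP plus Gal4-PPARδ-LBD. Cells pooled 5 h later and reseeded with compound in 0.1% DMSO. cis form preirradiated 3 min at 365 nm, then held with 75 ms 370 nm pulses every 15 s. Microscope images taken at 40 h. Integrated density set against 1 μM reference agonist. Duplicates, two independent runs.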

[8] = target: T3, Peroxisome proliferator-activated receptor alpha (Homo sapiens); experiment: Agonist activity at human Gal4-PPARalpha transfected in HEK293T cells assessed as increase in mCherry fluorescence at 300 nM incubated for 40 hrs by fluorescence microscopic analysis; assay type: cell-based; conditions: filed as agonist; summary of the method: as §2
[9] = target: T1, Peroxisome proliferator-activated receptor delta (Homo sapiens); experiment: Agonist activity at human Gal4-PPARdelta transfected in HEK293T cells assessed as increase in eGFP fluorescence at 300 nM incubated for 40 hrs by fluorescence microscopic analysis; assay type: cell-based; summary of the method: as §2
[10] = target: T5, Peroxisome proliferator-activated receptor gamma (Homo sapiens, UniProt P37231); experiment: Agonist activity at Gal4-fused human PPARgamma LBD transfected in HEK293T cells assessed as transcriptional activation incubated for 14 to 16 hrs by dual-Glo luciferase assay; assay type: cell-based
T5 sequence (P37231 whole entry): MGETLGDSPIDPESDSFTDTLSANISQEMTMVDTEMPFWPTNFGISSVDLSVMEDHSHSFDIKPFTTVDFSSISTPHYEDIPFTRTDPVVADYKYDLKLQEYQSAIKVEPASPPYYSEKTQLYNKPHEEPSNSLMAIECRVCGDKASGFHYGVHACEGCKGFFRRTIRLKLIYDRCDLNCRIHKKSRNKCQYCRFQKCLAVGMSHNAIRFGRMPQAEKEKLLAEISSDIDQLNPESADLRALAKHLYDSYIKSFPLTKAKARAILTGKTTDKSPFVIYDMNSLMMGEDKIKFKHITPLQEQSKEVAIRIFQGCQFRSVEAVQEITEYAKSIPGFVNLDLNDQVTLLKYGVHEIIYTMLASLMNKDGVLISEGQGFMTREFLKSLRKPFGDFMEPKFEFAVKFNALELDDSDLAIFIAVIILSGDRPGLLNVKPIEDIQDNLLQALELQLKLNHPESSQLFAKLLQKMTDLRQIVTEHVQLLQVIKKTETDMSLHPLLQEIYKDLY

[11] = Photostability of compound assessed as photochemical switch by measuring cis-isoform at 50 uM incubated for 8 hrs followed by irradiation with 365 nm UV light for 3 mins by HPLC analysis; assay type: physicochemical

Row | Structure (SMILES) | max activation ([1]; filed as agonist) [%] | EC50 [2] [nM] | max activation ([3]; filed as agonist) [%] | EC50 [4] [nM] | Stability [5] | Activity [6] | Activity [7] | Activity [8] | Activity [9] | EC50 [10] [nM] | max activation [1] [%] | max activation [3] [%] | Stability [11]
1 | Cc1cc(/N=N\c2ccccc2)ccc1OCCc1ccc(OC(C)(C)C(=O)O)cc1 | 41 | 3000 | 43 | 240 | Stable | inactive | inactive | Active | inactive | – | – | – | –
2 | CC(C)(Oc1ccc(CCOc2ccc(/N=N/c3ccccc3)cc2Cl)cc1)C(=O)O | 46 | 240 | 49 | 29 | – | – | – | – | – | 820 | – | – | –
3 | Cc1ccc(/N=N\c2ccc(OCCc3ccc(OC(C)(C)C(=O)O)cc3)c(C)c2)cc1 | – | 800 | – | 640 | – | – | – | – | – | 1200 | 32 | 26 | –
4 | Cc1ccc(/N=N\c2ccc(OCCc3ccc(OC(C)(C)C(=O)O)cc3)c(C(F)(F)F)c2)cc1 | 40 | 410 | 41 | 190 | – | – | – | – | – | 1300 | – | – | –
5 | Cc1ccc(/N=N/c2ccc(OCCc3ccc(OC(C)(C)C(=O)O)cc3)c(C(F)(F)F)c2)cc1 | 43 | 113 | 87 | 70 | – | – | – | – | – | 1200 | – | – | –
6 | CC(C)c1ccc(/N=N/c2ccc(OCCc3ccc(OC(C)(C)C(=O)O)cc3)cc2)cc1 | 40 | 1770 | – | 470 | – | – | – | – | – | – | – | 25 | –
7 | Cc1ccc(/N=N\c2ccc(OCCc3ccc(OC(C)(C)C(=O)O)cc3)c(Cl)c2)cc1 | – | 380 | 41 | 290 | Stable | – | – | – | – | – | 35 | – | –
8 | Cc1ccc(/N=N/c2ccc(OCCc3ccc(OC(C)(C)C(=O)O)cc3)c(C)c2)cc1 | 47 | 120 | – | 36 | – | – | – | – | – | 2300 | – | 34 | –
9 | CC(C)c1ccc(/N=N\c2ccc(OCCc3ccc(OC(C)(C)C(=O)O)cc3)cc2)cc1 | – | 3400 | – | 280 | – | – | – | – | – | – | 22 | 19 | –
10 | CC(C)(Oc1ccc(CCOc2ccc(/N=N\c3ccccc3)cc2Cl)cc1)C(=O)O | 44 | 350 | 45 | 40 | – | – | – | – | – | 920 | – | – | –
11 | Cc1ccc(/N=N\c2ccc(OCCc3ccc(OC(C)(C)C(=O)O)cc3)cc2)cc1 | – | 3800 | – | 1100 | – | – | – | – | – | > 10000 | 31 | 22 | –
12 | CC(C)(Oc1ccc(CCOc2ccc(/N=N/c3ccccc3)cc2)cc1)C(=O)O | 61 | 2200 | – | 1090 | – | – | – | – | – | 2670 | – | 31 | –
13 | CC(C)(Oc1ccc(COc2ccc(/N=N/c3ccccc3)cc2)cc1)C(=O)O | 40 | 2800 | 40 | 3700 | – | – | – | – | – | – | – | – | –
14 | CC(C)(Oc1ccc(CCOc2ccc(/N=N/c3ccccc3)cc2C(F)(F)F)cc1)C(=O)O | 45 | 140 | 46 | 9 | – | – | – | – | – | – | – | – | –
15 | CC(C)(Oc1ccc(CCOc2ccc(/N=N\c3ccccc3)cc2)cc1)C(=O)O | – | 6000 | – | 800 | – | – | – | – | – | 6000 | 34 | 29 | –
16 | CC(C)(Oc1ccc(CCOc2ccc(/N=N\c3ccc(Cl)cc3)cc2)cc1)C(=O)O | – | 8100 | – | 1100 | – | – | – | – | – | > 10000 | 28 | 24 | –
17 | CC(C)(Oc1ccc(COc2ccc(/N=N\c3ccccc3)cc2)cc1)C(=O)O | – | 4100 | – | 3500 | – | – | – | – | – | – | 26 | 28 | –
18 | Cc1ccc(/N=N/c2ccc(OCCc3ccc(OC(C)(C)C(=O)O)cc3)c(Cl)c2)cc1 | 65 | 120 | 76 | 40 | – | – | – | – | – | – | – | – | Stable
19 | CC(C)(Oc1ccc(CCOc2ccc(/N=N/c3ccc(Cl)cc3)cc2)cc1)C(=O)O | – | 8000 | – | 790 | – | – | – | – | – | 3200 | 39 | 26 | –
20 | CC(C)(Oc1ccc(CCOc2ccc(/N=N\c3ccccc3)cc2C(F)(F)F)cc1)C(=O)O | – | 310 | 42 | 71 | – | – | – | – | – | – | 37 | – | –
